Measured values as given in ChEMBL document CHEMBL3351484, “Positive allosteric modulators of 2-amino-3-(3-hydroxy-5-methylisoxazol-4-yl)propionic acid receptors belonging to 4-cyclopropyl-3,4-dihydro-2h-1,2,4-pyridothiadiazine dioxides and diversely chloro-substituted 4-cyclopropyl-3,4-dihydro-2H-1,2,4-benzothiadiazine 1,1-dioxides” (J Med Chem, 2014).
Calls of active or inactive are those of the source. The calls are words filed in the database; no cut-off is given here.

Experiments:
Glutamate receptor 2 = Glutamate receptor 2 (Homo sapiens, UniProt P42262); assay: Binding affinity to GluA2-LBD-L483Y-N754S complex (unknown origin) by isothermal titration calorimetry
Method in brief: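 Direct ITC titration at 25 °C. 20 × 2 μL injections at 3 min, the first 0.4 μL. First point discarded and dilution heat subtracted before a single-site fit. Mean of three titrations.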

Primary neuron [1] = assay: Positive allosteric modulation of AMPA receptor in rat embryonic cortex primary neuronal culture assessed as maximal increase in AMPA-induced membrane depolarization normalized to AMPA-evoked response by microplate reader; assay type: cell membranes
Method in brief: (§1)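 Primary cultures of rat embryonic cortical neurons; depolarization evoked by 300 μM AMPA read with fluorescent membrane potential dyes on an imaging plate reader. EC2× is the modulator level doubling the AMPA response (geometric mean, 95% CI).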

[2] = Positive allosteric modulation of AMPA receptor in rat embryonic cortex primary neuronal culture assessed as increase in AMPA-induced membrane depolarization by microplate reader; assay type: cell membranes; settings: primary neuron; method in brief: as §1
Primary neuron [3] = assay: Potentiation of AMPA receptor in rat embryonic cortex primary neuronal culture assessed as concentration required to 2-fold increase in AMPA-induced membrane depolarization by microplate reader; assay type: cell membranes; method in brief: as §1
Rattus norvegicus [4] = species: Rattus norvegicus; assay: Positive allosteric modulation of AMPA receptor in rat hippocampal slice assessed as increase in AMPA-mediated presynaptic noradrenaline release; assay type: tissue-based; set-up: concentration or dose not given beside the values; settings: Hippocampus
Method in brief: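 Rat hippocampal slices, [3H]noradrenaline release evoked by (S)-AMPA 10 μM, modulator at 300 μM; release given as percent of (S)-AMPA alone taken as 100%.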

Rattus norvegicus [5] = species: Rattus norvegicus; assay: Positive allosteric modulation of AMPA receptor in rat hippocampal slice assessed as half-width of AMPA-mediated […] postsynaptic field potential in CA1 area at 10 uM; assay type: tissue-based; settings: Hippocampus
Method in brief: (§2)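 Rat hippocampal slices perfused with medium containing 1.2 mM Mg2+; field EPSPs recorded in CA1 after electrical stimulation of Schaffer collaterals. Area, amplitude and half-width normalized to the 10 min baseline as 100%, reported as percent increase, mean ± SEM (n = 3–4).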

Rattus norvegicus [6] = species: Rattus norvegicus; assay: Positive allosteric modulation of AMPA receptor in rat hippocampal slice assessed as half-width of AMPA-mediated […] postsynaptic field potential in CA1 area at 3 uM; assay type: tissue-based; settings: Hippocampus; method in brief: as §2
Hippocampus [7] = assay: Potentiation of tetanus-induced synaptic response in Wistar rat hippocampal dentate gyrus at 3 mg/kg, ip measured first 18 mins; assay type: functional, organism-based; set-up: dose 3 mg/kg
Method in brief: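 Anesthetized Wistar rats, dosed ip at 3 or 10 mg/kg, n = 8 per group. Dentate gyrus responses evoked by perforant-path stimulation every 2 min, averaged over eight stimulations and normalized to the 60 min baseline. High-frequency tetanus given 1 h after dosing, with recording for 3 h. Potentiation duration judged per group against the 6 min pre-tetanus period.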

[8] = Drug uptake in mouse brain at 3 mg/kg, po qd after 20 mins by LC-MS/MS analysis; assay type: ADME, organism-based; set-up: dose 3 mg/kg, route oral; settings: read-out: Drug uptake
Method in brief: (§3)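 NMRI mice dosed orally, killed by decapitation 20 min later; brain and blood rapidly removed and frozen, compound quantified by LC−MS/MS. Brain in ng/g, plasma in ng/mL; n = 3.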

Rattus norvegicus [9] = species: Rattus norvegicus; assay: Positive allosteric modulation of AMPA receptor in rat hippocampal slice assessed as amplitude of AMPA-mediated […] postsynaptic field potential in CA1 area at 3 uM; assay type: tissue-based; settings: Hippocampus; method in brief: as §2
Rattus norvegicus [10] = species: Rattus norvegicus; assay: Positive allosteric modulation of AMPA receptor in rat hippocampal slice assessed as area of AMPA-mediated […] postsynaptic field potential in CA1 area at 3 uM; assay type: tissue-based; settings: Hippocampus; method in brief: as §2
Mus musculus = assay: Increase in object recognition task in CD1 mouse at 1 mg/kg, po after 24 hrs; assay type: functional, organism-based; set-up: dose 1 mg/kg
Method in brief: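 Three-session test (habituation, familiarization, recognition) given at 24 h intervals in CD1 mice, compound given orally 1 h before each session. Durations of exploring new versus familiar objects recorded; mean + SEM, paired Student's t test versus familiar object.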

Hippocampus [11] = assay: Potentiation of high-frequency stimulation-induced synaptic response in Wistar rat hippocampal dentate gyrus assessed as increase in long-term potentiation at 10 mg/kg, ip after 1 hr; assay type: functional, organism-based; set-up: dose 10 mg/kg
Method in brief: (§4)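 Anesthetized Wistar rats dosed ip; perforant-path stimulation with dentate gyrus responses. 1 h after dosing, LTP induced by tetanic high-frequency stimulation and responses followed 3 h; eight responses averaged (every 2 min), normalized to 60 min baseline. n = 8 per group; Dunnett test after two-way ANOVA versus vehicle.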

Hippocampus [12] = assay: Potentiation of high-frequency stimulation-induced synaptic response in Wistar rat hippocampal dentate gyrus assessed as excitatory postsynaptic field potential at 3 mg/kg, ip after 3 hrs; assay type: functional, organism-based; set-up: dose 3 mg/kg; method in brief: as §4
[13] = Drug uptake in mouse plasma at 3 mg/kg, po qd after 20 mins by LC-MS/MS analysis; assay type: ADME, organism-based; set-up: dose 3 mg/kg, route oral; method in brief: as §3
[14] = Ratio of drug level in mouse brain to plasma at 3 mg/kg, po qd after 20 mins by LC-MS/MS analysis; assay type: ADME, organism-based; set-up: dose 3 mg/kg, route oral
Method in brief: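 Oral dosing in NMRI mice, 20 min before decapitation; brain and plasma levels measured by LC−MS/MS (n = 3), ratio taken as [brain]/[plasma] in mL/g.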

Rattus norvegicus [15] = species: Rattus norvegicus; assay: Positive allosteric modulation of AMPA receptor in rat hippocampal slice assessed as area of AMPA-mediated […] postsynaptic field potential in CA1 area at 10 uM; assay type: tissue-based; settings: Hippocampus; method in brief: as §2
Hippocampus [16] = assay: Potentiation of high-frequency stimulation-induced synaptic response in Wistar rat hippocampal dentate gyrus assessed as excitatory postsynaptic field potential at 10 mg/kg, ip after 3 hrs; assay type: functional, organism-based; set-up: dose 10 mg/kg; method in brief: as §4
Rattus norvegicus [17] = species: Rattus norvegicus; assay: Positive allosteric modulation of AMPA receptor in rat hippocampal slice assessed as amplitude of AMPA-mediated […] postsynaptic field potential in CA1 area at 10 uM; assay type: tissue-based; settings: Hippocampus; method in brief: as §2
Hippocampus [18] = assay: Potentiation of tetanus-induced synaptic response in Wistar rat hippocampal dentate gyrus at 3 mg/kg, ip measured during 42 mins; assay type: functional, organism-based; set-up: dose 3 mg/kg

Chain of Glutamate receptor 2 (P42262 whole entry, the tested form may be a part): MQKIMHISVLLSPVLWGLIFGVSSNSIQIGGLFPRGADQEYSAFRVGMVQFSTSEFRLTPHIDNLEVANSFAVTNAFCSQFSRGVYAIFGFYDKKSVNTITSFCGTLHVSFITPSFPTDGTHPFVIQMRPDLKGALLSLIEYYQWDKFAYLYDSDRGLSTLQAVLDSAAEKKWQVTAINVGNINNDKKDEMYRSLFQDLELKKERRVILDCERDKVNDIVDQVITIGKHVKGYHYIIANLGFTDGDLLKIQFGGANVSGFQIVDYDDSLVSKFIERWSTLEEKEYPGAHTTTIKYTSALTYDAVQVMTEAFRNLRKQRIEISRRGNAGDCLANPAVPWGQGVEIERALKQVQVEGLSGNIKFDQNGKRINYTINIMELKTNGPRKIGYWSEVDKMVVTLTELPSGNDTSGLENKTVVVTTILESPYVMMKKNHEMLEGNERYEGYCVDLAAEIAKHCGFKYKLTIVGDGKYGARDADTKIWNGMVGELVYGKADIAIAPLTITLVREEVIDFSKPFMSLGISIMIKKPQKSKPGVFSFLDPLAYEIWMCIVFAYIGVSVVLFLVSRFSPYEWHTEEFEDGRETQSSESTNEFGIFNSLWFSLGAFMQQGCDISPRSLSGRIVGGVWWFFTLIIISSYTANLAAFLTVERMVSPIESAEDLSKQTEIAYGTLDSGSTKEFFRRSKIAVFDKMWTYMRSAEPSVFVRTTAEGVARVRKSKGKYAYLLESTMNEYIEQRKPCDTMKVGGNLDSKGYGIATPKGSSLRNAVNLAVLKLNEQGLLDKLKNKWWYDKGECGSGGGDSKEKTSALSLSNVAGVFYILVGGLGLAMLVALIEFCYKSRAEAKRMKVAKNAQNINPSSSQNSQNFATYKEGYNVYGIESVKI

## CCN1CNS(=O)(=O)c2cnccc21
Glutamate receptor 2
  Kd: 1200 µM

## O=S1(=O)NCN(C2CC2)c2ccc(F)cc21
Primary neuron [1]
  Emax: 15
[2]
  EC50: 0.9 µM
Primary neuron [3]
  Activity: 0.27 µM
Glutamate receptor 2
  Kd: 0.35 µM

## O=S1(=O)NCN(C2CC2)c2cc(Cl)ccc21
Primary neuron [1]
  Emax: > 5
Primary neuron [3]
  Activity: 5.2 µM
Rattus norvegicus [4]
  Activity: 327%

## O=S1(=O)NCN(C2CC2)c2ncc(Cl)cc21
Primary neuron [1]
  Emax: > 7
Primary neuron [3]
  Activity: 2.4 µM
Rattus norvegicus [4]
  Activity: 276%

## O=S1(=O)NCN(C2CC2)c2ccncc21
Primary neuron [1]
  Emax: > 11
Primary neuron [3]
  Activity: 4.4 µM
Rattus norvegicus [4]
  Activity: 330%

## O=S1(=O)NCN(C2CC2)c2ccc(Cl)cc21
Rattus norvegicus [5]
  Activity: 113%
Rattus norvegicus [6]
  Activity: 9%
Hippocampus [7]
  Activity: Active
[8]
  concentration at 20 min: 72.7 ng/g
Rattus norvegicus [9]
  Activity: 5.3%
Rattus norvegicus [10]
  Activity: 10%
Mus musculus
  Activity: Active
Primary neuron [1]
  Emax: 11
Hippocampus [11]
  Activity: Active
Hippocampus [12]
  Activity: Active
[13]
  concentration at 20 min: 64.7 ng/mL
[14]
  Kp at 20 min: 1.12
[2]
  EC50: 2.9 µM
Rattus norvegicus [15]
  Activity: 145%
Primary neuron [3]
  Activity: 0.68 µM
Hippocampus [16]
  Activity: Active
Rattus norvegicus [4]
  Activity: 411%
Rattus norvegicus [17]
  Activity: 58%
Hippocampus [18]
  Activity: Active

## O=S1(=O)NCN(C2CC2)c2ncccc21
Primary neuron [1]
  Emax: > 4
Primary neuron [3]
  Activity: 13.9 µM
Rattus norvegicus [4]
  Activity: 221%

## O=S1(=O)NCN(C2CC2)c2cccnc21
Primary neuron [1]
  Emax: 10
[2]
  EC50: 1.5 µM
Primary neuron [3]
  Activity: 0.35 µM
Rattus norvegicus [4]
  Activity: 323%

## O=S1(=O)NCN(C2CC2)c2c(Cl)cccc21
Primary neuron [1]
  Emax: > 3
Primary neuron [3]
  Activity: 27.1 µM
Rattus norvegicus [4]
  Activity: 196%

## O=S1(=O)NCN(C2CC2)c2cccc(Cl)c21
Primary neuron [1]
  Emax: > 9
Primary neuron [3]
  Activity: 2 µM
Rattus norvegicus [4]
  Activity: 352%
